Measurements reported in ChEMBL document CHEMBL2384912, “Design, synthesis, and inhibitory activity of potent, photoswitchable mast cell activation inhibitors” (J Med Chem, 2013).
Blank lines part the entries; values can stand above or below the compound they belong to. Activity calls are given as the source filed them. The rule behind the calls is not given here.

Tests used:
LAD2 [1] = test: Inhibition of human LAD2 mast cell activation assessed as compound 48/80-induced degranulation at 10 to 20 uM incubated for 30 mins prior to compound 48/80 challenge by beta-hexosaminidase release assay in presence of UV light; format: functional, cell-based
LAD2 [2] = test: Inhibition of human LAD2 mast cell activation assessed as compound 48/80-induced degranulation at 10 to 20 uM incubated for 30 mins prior to compound 48/80 challenge by beta-hexosaminidase release assay; format: functional, cell-based
Procedure, shortened: (§1)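 Supernatant was incubated with 2 mg/mL p-nitrophenyl-N-acetyl-D-glucosaminide in citrate buffer pH 4.5 for 1 h at 37 °C and stopped with 0.4 M glycine. A405 was read; % release = supernatant/(supernatant + lysate) × 100.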

LAD2 [3] = test: Inhibition of human LAD2 mast cell activation assessed as compound 48/80-induced degranulation at 200 to 400 uM incubated for 30 mins prior to compound 48/80 challenge by beta-hexosaminidase release assay in presence of UV light; format: functional, cell-based
LAD2 [4] = test: Inhibition of human LAD2 mast cell activation assessed as compound 48/80-induced degranulation at 200 to 400 uM incubated for 30 mins prior to compound 48/80 challenge by beta-hexosaminidase release assay; format: functional, cell-based; procedure, shortened: as §1
LAD2 [5] = test: Inhibition of human LAD2 mast cell activation assessed as compound 48/80-induced degranulation at 100 uM incubated for 30 mins prior to compound 48/80 challenge by histamine release assay; format: functional, cell-based
Procedure, shortened: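 Supernatant histamine was derivatized: NaOH, then 0.25% o-phthalaldehyde in MeOH for 4 min at room temperature, then HCl. Fluorescence was read at ex 360/em 450 nm; n = 3.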

LAD2 [6] = test: Inhibition of human LAD2 mast cell activation assessed as compound 48/80-induced degranulation at 10 uM incubated for 30 mins prior to compound 48/80 challenge by beta-hexosaminidase release assay; format: functional, cell-based; procedure, shortened: as §1
LAD2 [7] = test: Inhibition of human LAD2 mast cell activation assessed as compound 48/80-induced degranulation incubated for 30 mins prior to compound 48/80 challenge by beta-hexosaminidase release assay; format: functional, cell-based; procedure, shortened: as §1
[8] = Ratio of DSCG IC50 to compound IC50 for human LAD2 mast cell; format: functional
LAD2 [9] = test: Inhibition of human LAD2 mast cell activation assessed as 1.0 uM compound 48/80-induced degranulation incubated for 30 mins prior to compound 48/80 challenge by beta-hexosaminidase release assay; format: functional, cell-based; procedure, shortened: as §1
LAD2 [10] = test: Inhibition of human LAD2 mast cell activation assessed as compound 48/80-induced degranulation at 1000 uM incubated for 30 mins prior to compound 48/80 challenge by beta-hexosaminidase release assay; format: functional, cell-based; procedure, shortened: as §1
LAD2 [11] = test: Inhibition of human LAD2 mast cell activation assessed as 0.1 uM compound 48/80-induced degranulation incubated for 30 mins prior to compound 48/80 challenge by beta-hexosaminidase release assay; format: functional, cell-based; procedure, shortened: as §1

SMILES: O=C(O)c1cc(=O)c2c(OCc3cccc(/N=N/c4cccc(COc5cccc6oc(C(=O)O)cc(=O)c56)c4)c3)cccc2o1 (mixture of isomers)
- inhibition (LAD2 [1]): Active
- inhibition (LAD2 [2]): Active

SMILES: O=C(O)c1cc(=O)c2cc(/N=N/c3ccc4oc(C(=O)O)cc(=O)c4c3)ccc2o1
- inhibition (LAD2 [3]): Active
- inhibition (LAD2 [4]): Active

SMILES: O=C(O)c1cc(=O)c2c(OCc3ccc(/N=N/c4ccc(COc5cccc6oc(C(=O)O)cc(=O)c56)cc4)cc3)cccc2o1 (mixture of isomers)
- inhibition (LAD2 [1]): Active
- inhibition (LAD2 [2]): Active

SMILES: O=C(O)c1cc(=O)c2c(OCc3cccc(/N=N/c4cccc(COc5cccc6oc(C(=O)O)cc(=O)c56)c4)c3)cccc2o1
- inhibition (LAD2 [5]): Active
- inhibition (LAD2 [1]): Active
- inhibition (LAD2 [6]): Active
- inhibition (LAD2 [2]): Active

- IC50 (LAD2 [7]): 28 µM
SMILES: O=C([O-])c1cc(=O)c2c(OCc3ccc(/N=N/c4ccc(COc5cccc6oc(C(=O)[O-])cc(=O)c56)cc4)cc3)cccc2o1.[Na+].[Na+]
- Ratio IC50 [8]: 100

SMILES: O=C(O)c1cc(=O)c2c(OCc3ccc(/N=N/c4ccc(COc5cccc6oc(C(=O)O)cc(=O)c56)cc4)cc3)cccc2o1
- inhibition (LAD2 [1]): Active
- inhibition (LAD2 [2]): Active

SMILES: O=C(O)c1cc(=O)c2cc(/N=N/c3ccc4oc(C(=O)O)cc(=O)c4c3)ccc2o1 (mixture of isomers)
- inhibition (LAD2 [3]): Active
- inhibition (LAD2 [4]): Active

- IC50 (LAD2 [7]): 10 µM
SMILES: O=C([O-])c1cc(=O)c2c(OCc3cccc(/N=N/c4cccc(COc5cccc6oc(C(=O)[O-])cc(=O)c56)c4)c3)cccc2o1.[Na+].[Na+]
- Ratio IC50 [8]: 100

- IC50 (LAD2 [7]): > 1000 µM
SMILES: O=C(O)c1cc(=O)c2c(OCC(O)COc3cccc4oc(C(=O)O)cc(=O)c34)cccc2o1 [CROMOLYN SODIUM]
- Activity (LAD2 [5]): inactive
- inhibition (LAD2 [9]): inactive
- inhibition (LAD2 [10]): Active
- inhibition (LAD2 [11]): Active
